# Rce1 inhib = blocks yeast Ras-converting enzyme; Q03530; yeast membranes, quenched prenylated peptide cleavage fluorescence; calls only; 290,000 tested, 0.27% active; AID 2563;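 active = fall in fluorescence gain of 50% or more versus controls, with final raw signal at or below 3038400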;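 note: plate controls were neutral control wells for no effect and wells lacking membranes for full effect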
# Target sequence (Q03530 whole entry, looked up): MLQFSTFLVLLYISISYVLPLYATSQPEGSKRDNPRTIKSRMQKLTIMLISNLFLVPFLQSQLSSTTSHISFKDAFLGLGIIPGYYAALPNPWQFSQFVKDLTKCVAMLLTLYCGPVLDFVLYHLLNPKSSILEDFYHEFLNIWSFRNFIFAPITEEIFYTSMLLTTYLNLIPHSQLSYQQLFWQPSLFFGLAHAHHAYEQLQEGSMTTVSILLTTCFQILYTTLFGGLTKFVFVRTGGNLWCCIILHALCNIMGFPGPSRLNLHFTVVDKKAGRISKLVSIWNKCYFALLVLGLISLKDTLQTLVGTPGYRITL
# Rin1-Abl PPI inh = human Rin1-Abl interaction inhibition. TR-FRET Rin1/Abl binding, biochemical. inhibition, % at 7.35 µM. 360,000 tested, 0.4% active. P00519+Q13671; in the data active = inhibition above about 5%, passing the limit was not always enough
# GRK2 aptamer HTS = blocks RNA aptamer binding to human GRK2. inhibition of aptamer binding, % at 10 µM. bead flow cytometry, FAM-aptamer displacement from GRK2. 330,000 tested, 0.59% active;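 active = inhibition of aptamer binding above 40%, roughly 3 SD of noise, on plates passing a quality check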;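 note: median bead fluorescence of bound FAM aptamer so fluorescent compounds give negative values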
# T cell HTS = T cell immune modulation candidate | 2C CD8+ T cell-vesicle binding, flow cytometry; stronger effect = lower value | response (vesicle binding), % at 7 µM | 330,000 tested, 0.068% active | AID 2052;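 active = response, share of CD8 T cells binding vesicles, and their 90th percentile fluorescence all below set limits, cut at about 80% in these data, passing the limit was not always enough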;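 note: values below 100% mean blocked vesicle binding to the CD8+ T cells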
#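 Assay system – 2C mouse CD8+ T cells · Also added – QL9-loaded Drosophila micro-vesicles · Timing – Cell–vesicle co-incubation 1.5 h at 37 °C, staining 20 min on ice · Signal – flow cytometry of vesicle-bound cells · Measure – percent CD8+ FL2 mean versus row control · Controls – Peptide-free naked vesicles (low) and QL9 vesicles with 0.7% DMSO vehicle (high)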
# SKN-1 inh = inhibitors of C. elegans SKN-1. inhibition, % at 21.8 µM. C. elegans VP596 Pgst-4::GFP/RFP ratio, acrylamide-induced, 24 h. AID 624304. 360,000 tested, 0.49% active;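 active = interference check ratio from 0.5 to 1.5 plus GFP to RFP signal ratio inhibition reaching or exceeding a fixed threshold, cut at about 30% in these data, passing the limit was not always enough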
# Myeloid diff 2 = compounds promoting myeloid differentiation | ER-HoxA9 myeloid progenitors, lysozyme-GFP differentiation, flow cytometry | calls only at 10 µM | 360,000 tested, 1% active | AID 624256;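 active = normalized GFP-positive differentiation at or above the plate's own cutoff, the solvent-only control mean plus 3 SD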;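 note: cells exposed to compound for four days before flow analysis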
# Myeloid diff CP1 = promotes myeloid progenitor differentiation | AID 651706 | 2,300 tested, 2% active | calls only | ER-HoxA9 myeloid progenitors, GFP/Mac1 double-positive flow | shares compounds with Myeloid diff 2;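 active = share of green or green-and-red cells above 9 and 9% in run 1 or 4 and 3% in run 2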
# GFP autofluor = flagged as fluorescent in myeloid differentiation counter-screen | ER-HoxA9 myeloid progenitors, no estrogen, GFP autofluorescence flow cytometry; vehicle wells 0%, positive control 100% | AID 651707 | 2,300 tested, 7.4% active | shares compounds with Myeloid diff 2 | fluorescence response, % (concentration not given with the values);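 active = over 5% cells positive for green fluorescent reporter, or over 2% positive for both it and APC stain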;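 note: range taken on the double positive population between DMSO and positive control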
# Starred values were filed as active, the others as inactive; i = inactive; . = not tested or not shown; + = active, no number; ! = not confirmed by another sample. The list is not random: actives were taken first. Their share in the collection is about 2.6%.
SMILES,Rce1 inhib,Rin1-Abl PPI inh,GRK2 aptamer HTS,T cell HTS,SKN-1 inh,Myeloid diff 2,Myeloid diff CP1,GFP autofluor
COC(=O)c1cccc(C#CC(NP(=O)(c2ccccc2)c2ccccc2)c2ccccc2)c1 (centres undefined),i,0.0,3.0,409.8,11.7,i,i,0.0
COc1ccccc1NS(=O)(=O)c1cc(NC(=O)Cc2n[nH]c(=O)c3ccccc23)ccc1Cl,.,4.9,0.0,62.5,7.8,i,i,0.4
O=C(CSc1nc(=O)n(CCCN2CCOCC2)c2c1CCCC2)Nc1ccc(F)cc1F,i,2.2,3.0,450.6,24.7,+,i,0.0
C[C@@H](C(=O)Nc1cccc(S(=O)(=O)N2CCOCC2)c1)N1C(=O)C2CC=CCC2C1=O (some centres undefined),i,2.5,1.0,213.5,-1.1,i,.,.
Cc1ccc(S(=O)(=O)N(C)C[C@@H]2OCc3cn(nn3)CCCC(=O)N([C@@H](C)CO)C[C@H]2C)cc1,.,1.6,.,.,-3.6,i,i,0.2
COc1ccc(-n2c(=S)[nH]c3cc(C(=O)Nc4ccc(C)c(F)c4)ccc3c2=O)c(OC)c1,i,-1.6,1.0,354.2,6.0,+,i,0.0
CCOc1ccc(C(=O)NC2CCN(S(=O)(=O)c3ccccc3)CC2)cc1,i,-4.0,0.0,266.0,-1.1,i,.,.
Cc1cc(C)c(S(=O)(=O)Nc2nnc(C)s2)c(C)c1,i,0.7,2.0,294.8,-14.0,i,i,0.3
COc1cc(OC)c(NC(=O)c2ccco2)cc1Cl,i,0.8,0.0,290.6,-27.2,i,.,.
C[C@@H]1CN([C@H](C)CO)C(=O)CCCn2nncc2CO[C@H]1CN(C)S(=O)(=O)c1ccc(-n2cccn2)cc1,.,-0.1,.,.,-7.5,i,.,.
N=C(N)SCc1nc2ccccc2c(=O)n1-c1ccccc1,i,0.3,0.0,395.6,5.5,+!,i,2.3
O=C(NCc1csc(-c2cccs2)n1)Nc1cccc(Cl)c1,i,-1.3,0.0,273.7,7.7,i,.,.
O=C(COC(=O)CC1CCCCC1)Nc1c(Cl)cccc1Cl,.,-1.0,3.0,353.4,18.6,i,.,.
C[C@H](O)C#Cc1cnc2c(c1)C(=O)N([C@H](C)CO)C[C@@H](C)[C@H](CN(C)C(=O)Nc1ccc(C(F)(F)F)cc1)O2,.,0.2,.,.,18.4,i,i,0.4
C/C(=C/c1ccccc1)C(=O)N1CCC(C)CC1,i,-0.1,1.0,341.0,-12.7,i,i,0.4
C=CCN=C1CC(C)(C)CC(=O)/C1=C(\O)CCCN1C(=O)c2ccccc2C1=O,i,-4.2,9.0,204.6,18.0,i,.,.
COc1cc(C(C2=C(O)CC(C)(C)CC2=O)C2C(=O)CC(C)(C)CC2=O)cc(OC)c1OC (centres undefined),i,2.1,1.0,294.7,10.1,i,.,.
O=C(C[n+]1ccccc1)N/N=C/c1ccc(C(=O)O)cc1,.,1.7,0.0,133.3,17.3,i,.,.
Cc1cc(C)n2nc(SCC(=O)N(CC(C)C)c3c(N)n(CC(C)C)c(=O)[nH]c3=O)nc2n1,i,5.7,1.0,407.9,4.1,i,.,.
O=C(NC1CCCCCC1)c1cc(S(=O)(=O)N2CCCCC2)ccc1N1CCOCC1,i,-0.1,4.0,209.8,-0.5,i,.,.
O=C(O)c1ccc(S(=O)(=O)c2ccc(Sc3ccc(C(=O)O)c(C(=O)O)c3)cc2)cc1,i,3.0,4.0,622.2,-0.1,i,.,.
CC(O)c1nc2ccccc2n1CCCc1ccccc1 (centres undefined),i,1.1,2.0,684.7,-0.6,i,.,.
CCOc1ccc(S(=O)(=O)N2CCCC(C(=O)N3CCN(c4ccccc4)CC3)C2)cc1 (centres undefined),i,-0.3,3.0,192.6,2.2,i,.,.
CCOc1cccc(=O)c2c(C)oc(C)c12,i,1.0,0.0,467.3,-9.0,i,i,0.6
CC(=O)c1c(N2CCOCC2)nc(=S)n(-c2ccc([N+](=O)[O-])cc2)c1C,i,-1.0,0.0,160.8,1.6,i,i,1.2
SMILES,Rce1 inhib,Rin1-Abl PPI inh,GRK2 aptamer HTS,T cell HTS,SKN-1 inh,Myeloid diff 2,Myeloid diff CP1,GFP autofluor
COc1ccc(-c2cn(CCCOCc3ccccc3)nn2)cc1,i,2.0,1.0,472.7,7.9,i,.,.
COc1ccc(Cc2nc3ccc(C(=O)NC(C)C)cc3o2)cc1,i,-0.8,2.0,269.8,12.1,i,i,0.0
Cc1cc(C(=O)C(C)OC(=O)c2ccc(NC(=O)CC#N)cc2)c(C)n1-c1ccc(OC(F)F)cc1 (centres undefined),.,2.9,0.0,246.4,-20.7,+,i,18.4*
CC1CCN(CCCNC(=O)c2cc3c(=O)n(C)c4ccccc4c3n2C)CC1,i,3.6,0.0,94.8,8.2,i,i,0.0
COc1ccc(Cl)cc1NC(=O)CN1CCC(NC(=O)C2CC2)CC1,i,5.5,0.0,337.7,0.5,i,.,.
O=CNC1c2ccccc2CCc2ccccc21,.,4.1,.,.,-8.6,i,.,.
CCc1nc(OCc2ccccc2)c2sc3nc4c(cc3c2n1)COC(C)(C)C4,i,-2.7,0.0,649.2,8.1,i,i,0.3
COc1ccc(Cn2c(C3CC3)nc3ccc(NC(=O)c4cccnc4)cc3c2=O)cc1,i,0.3,2.0,239.5,3.3,+,i,13.6*
N#Cc1c(-c2ccc(C(F)(F)F)cc2)cc(-c2ccccc2)[nH]c1=S,i,-2.4,2.0,265.3,-17.1,+,i,0.0
Oc1[nH]c2ccccc2c1C=Nc1ccccc1,i,-4.7,2.0,281.6,7.8,i,i,0.0
CCOc1ccccc1-n1c(SCC(N)=O)nnc1-c1ccccc1,i,-1.4,1.0,542.9,-8.3,i,i,0.6
CC1(Cc2ccc(C(F)(F)F)o2)C(=O)Nc2ccc(-c3cccc(C(F)(F)F)c3)cc21 (centres undefined),.,-1.4,.,.,33.7,i,.,.
O=C(Nc1cccc(C(F)(F)F)c1)C1Cc2c(-c3ccccc3)ccnc2O1 (centres undefined),.,2.2,.,.,27.9,i,.,.
CCN1CCN(c2nc3ccccc3nc2C(C#N)S(=O)(=O)c2ccc(C)cc2)CC1 (centres undefined),i,-3.9,3.0,276.9,-9.6,i,.,.
CC(=O)c1sc(NC(=O)CCS(=O)(=O)c2ccc(C)cc2)nc1C,i,0.1,3.0,366.5,-0.1,i,i,0.0
COc1ccc(/C=C2\SC(=S)N(CCC(=O)NC3CCCC3)C2=O)cc1OC,i,-1.6,0.0,170.5,2.3,i,i,0.0

# Source: PubChem BioAssay
